Data on 19 compounds can be found in ChEMBL document CHEMBL4184265, “Discovery of novel potent HCV NS5B polymerase non-nucleoside inhibitors bearing a fused benzofuran scaffold” (Bioorg Med Chem Lett, 2018).

As a reminder, the bioavailability is dose-corrected exposure relative to a reference, in per cent. The half-life is how long it takes for the measured level to halve. Higher therefore signals slow loss. The term CC50 denotes the concentration that lowers cell viability or growth by half. Broadly, the AUC(0-inf) is the area under the concentration-time curve extrapolated to infinity. The low end stands for low exposure, the high end for high exposure. As usually defined, the clearance is the volume of plasma or blood freed of the substance per unit of time. A high value points to a high capacity for elimination.

Data set [1] can be described thus: Metabolic stability in rat liver microsomes assessed as parent compound remaining after 60 mins. It is filed as ADME, microsome. The note with it: read-out: Stability. (In general: Liver microsomes are a subcellular fraction often used to study metabolism.)
Data set [2] in a line: Oral bioavailability in Sprague-Dawley rat at 5 mg/kg. It is filed as ADME, organism-based. The note with it: in vivo. In a few lines: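 Sprague-Dawley rats (n=3) dosed po at 5 mg/kg as a solution in 10% NMP/10% solutol/40% PEG-400/40% saline. Iv arm given at 1 mg/kg in the same vehicle.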
Data set [3] can be described thus: Half life in Sprague-Dawley rat at 1 mg/kg, iv. Type of data set: ADME, organism-based. The note with it: in vivo. In a few lines:
(§1)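 Sprague-Dawley rats (n=3) dosed iv at 1 mg/kg as a solution in 10% NMP/10% solutol/40% PEG-400/40% saline.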

A short description of data set [4]: Metabolic stability in human liver microsomes assessed as parent compound remaining after 60 mins. Type of data set: ADME, microsome. The conditions noted are these: read-out: Stability.
Data set [5] is described as follows: Volume of distribution at steady state in Sprague-Dawley rat at 1 mg/kg, iv. Type of data set: ADME, organism-based. The conditions noted are these: in vivo, read-out: Vdss. In a few lines:
as §1

Data set [6] can be described thus: Cytotoxicity against human HuH7 cells after 24 hrs. It is filed as cell-based, Huh-7.
Data set [7] in a line: AUC (infinity) in Sprague-Dawley rat at 1 mg/kg, iv. It is filed as ADME, organism-based. Details: dose 1 mg/kg, time infinity, route intravenous. The note with it: in vivo. The essentials:
as §1

Data set [8] has as its system Rattus norvegicus. Put plainly: Clearance in Sprague-Dawley rat at 1 mg/kg, iv. It is filed as ADME, organism-based. The conditions noted are these: in vivo. In a few lines:
as §1

A short description of data set [9]: Intrinsic solubility of the compound. It is filed as physicochemical.

Take `CNC(=O)c1c(-c2ccc(F)cc2)oc2cc3c(cc12)[C@H](C)O[C@H](CO)CN3S(C)(=O)=O`: the remaining at 1 h in data set [1] amounted to 60%; in data set [4], 100%. In data set [2], the bioavailability was found to be 73%. In [3], this compound showed a half-life of 1.32 h. Besides, the Vd in data set [5] was 2.25 L/kg. The CC50 at 24 h in data set [6] is > 3 µM. In addition, the AUC(0-inf) in [7] stood at 759 ng·h/mL. Besides, in data set [8], the clearance stood at 22 mL/min/kg.

In the case of `CNC(=O)c1c(-c2ccc(F)cc2)oc2cc3c(cc12)[C@H](C)n1nncc1CN3S(C)(=O)=O`, the bioavailability in data set [2] stood at 57%. Also, in data set [3], the half-life was 2.43 h. Also, in [5], the Vd is 1.41 L/kg. This compound also returned an AUC(0-inf) in data set [7] of 1300 ng·h/mL. Further, the clearance in data set [8] stood at 12.8 mL/min/kg.

Turning to `CS(=O)(=O)N1CCCCc2cc3c(-c4ncc[nH]4)c(-c4ccc(F)cc4)oc3cc21`, the solubility result in data set [9] is listed as “Insoluble”.

Take `CNC(=O)c1c(-c2ccc(F)cc2)oc2cc3c(cc12)[C@H](C)OCCN3S(C)(=O)=O`: the remaining at 1 h in [1] was found to be 5%; in [4] it was 32.6%.

For `CNC(=O)c1c(-c2ccc(F)cc2)oc2cc3c(cc12)[C@H](C)NC(=O)CN3S(C)(=O)=O`, the bioavailability in data set [2] turned out to be 14%. Further, the half-life in [3] is 0.68 h. Moreover, the Vd in data set [5] is 1.74 L/kg. The compound also displayed an AUC(0-inf) in data set [7] of 379 ng·h/mL. In addition, the clearance in data set [8] was determined as 44.5 mL/min/kg.

Take `CNC(=O)c1c(-c2ccc(F)cc2)oc2cc3c(cc12)[C@H](C)O[C@H](CS(C)(=O)=O)CN3S(C)(=O)=O`: the remaining at 1 h in data set [1] and in data set [4] was 100% in each case. Moreover, the CC50 at 24 h in data set [6] is > 10 µM.

`CNC(=O)c1c(-c2ccc(F)cc2)oc2cc3c(cc12)[C@H](C)CCCN3S(C)(=O)=O` came in with a bioavailability in data set [2] of 22%. The half-life in data set [3] is 0.96 h. Besides, the Vd in data set [5] was 2.36 L/kg. The compound also gave an AUC(0-inf) in data set [7] of 439 ng·h/mL. For the same compound, the clearance in data set [8] stood at 38.2 mL/min/kg.

In data set [2], `CNC(=O)c1c(-c2ccc(F)cc2)oc2cc3c(cc12)[C@@H](C)OCCN3S(C)(=O)=O` yielded a bioavailability of 16%. In data set [3], this compound had a half-life of 0.34 h. In addition, in [5], the Vd turned out to be 1.79 L/kg. Moreover, the AUC(0-inf) in data set [7] amounted to 234 ng·h/mL. This compound also displayed a clearance in data set [8] of 78 mL/min/kg.

As to `CNC(=O)c1c(-c2ccc(F)cc2)oc2cc3c(cc12)C(C)NC(=O)CN3S(C)(=O)=O` (racemic), the solubility entry in data set [9] is on record as “Insoluble”.

On to `CNC(=O)c1c(-c2ccc(F)cc2)oc2cc3c(cc12)C(C)OC(CO)CN3S(C)(=O)=O` (racemic), for which the remaining at 1 h in data set [1] stood at 68.9%; in data set [4], 85.9%.

As to `CNC(=O)c1c(-c2ccc(F)cc2)oc2cc3c(cc12)C(C)N(C)C(=O)CN3S(C)(=O)=O` (racemic), the solubility result in data set [9] is recorded as “Insoluble”.

Take `CNC(=O)c1c(-c2ccc(F)cc2)oc2cc3c(cc12)C(C)N(C)CCN3S(C)(=O)=O` (racemic): in data set [9], the solubility result is listed as “Soluble”.

Take `CNC(=O)c1c(-c2ccc(F)cc2)oc2cc3c(cc12)C(C)n1nnnc1CN3S(C)(=O)=O` (racemic): the solubility result in data set [9] is reported as “Insoluble”.

Regarding `CNC(=O)c1c(-c2ccc(F)cc2)oc2cc3c(cc12)C(C)OC(CS(C)(=O)=O)CN3S(C)(=O)=O` (racemic), the remaining at 1 h stood at 99.7% in data set [1] and 100% in data set [4]. The bioavailability in data set [2] worked out at 30%. In data set [3], this compound had a half-life of 3.62 h. In addition, the Vd in data set [5] worked out at 1.51 L/kg. In [7], this compound yielded an AUC(0-inf) of 1060 ng·h/mL. The clearance in [8] was found to be 16 mL/min/kg.

Take `CNC(=O)c1c(-c2ccc(F)cc2)oc2cc3c(cc12)C(C)CCCN3S(C)(=O)=O` (racemic): the remaining at 1 h in [1] and in data set [4] was 0.8% in each case.

For the compound `CNC(=O)c1c(-c2ccc(F)cc2)oc2cc3c(cc12)C(C)NCCN3S(C)(=O)=O` (racemic), the solubility entry in [9] is on record as “Soluble”.

Turning to `CNC(=O)c1c(-c2ccc(F)cc2)oc2cc3c(cc12)C(C)n1nncc1CN3S(C)(=O)=O` (racemic), in [9], the solubility entry was “Insoluble”.

Consider `CNC(=O)c1c(-c2ccc(F)cc2)oc2cc3c(cc12)C(C)n1ccnc1CN3S(C)(=O)=O` (racemic), for which the solubility entry in data set [9] was “Insoluble”.

On to `CNC(=O)c1c(-c2ccc(F)cc2)oc2cc(N(CCO)S(C)(=O)=O)c(C3CC3)cc12` [NESBUVIR], for which the remaining at 1 h in data set [1] stood at 84%; in data set [4], 53.3%. In data set [2], this compound returned a bioavailability of 73%. In addition, the half-life in [3] is 2.73 h. In addition, in data set [5], the Vd was 1.52 L/kg. This compound displayed a total exposure AUC(0-inf) in data set [7] of 1610 ng·h/mL. In [8], this compound yielded a clearance of 10.4 mL/min/kg.
